The structures appear in SMILES notation. Structures can show the parent of a compound that is named as a salt.

Test system in one series: not listed separately
Briefly: Antioxidant activity assessed as DPPH radical scavenging activity after 30 mins by spectrophotometry. The class given is physicochemical.
Conditions: not given
In general terms: DPPH is a stable violet radical that fades when it is reduced.
One may read the EC50 as the concentration needed to bring the measured effect to its halfway point. In the case of `O=C1c2c(O)cc(O)cc2O[C@@H](c2ccc(O)cc2)[C@@H]1O`, the concentration giving a half-maximal response (EC50) was greater than 100 µM.

In the case of `O=C1c2c(O)cc(O)cc2O[C@@H](c2ccc(O)c(O)c2)[C@@H]1O`, the 50% effective concentration (EC50) was 12.6 µM.

As for `O=C(O)c1cc(O)c(O)c(O)c1`, the EC50 amounted to 10 µM.

For `O=C1c2c(O)cc(O)cc2O[C@@H](c2ccccc2)[C@@H]1O`, the EC50 was greater than 100 µM.

Consider `O=C1c2c(O)cc(O)cc2O[C@H](c2ccccc2O)[C@H]1O`, for which the EC50 was greater than 100 µM.

In the case of `O=C1c2c(O)cc(O)cc2O[C@@H](c2ccccc2O)[C@@H]1O`, the EC50 was greater than 100 µM.

`O=C1c2c(O)cc(O)cc2O[C@H](c2cccc(O)c2)[C@H]1O`: the half-maximal effective concentration (EC50) was greater than 100 µM.

Take `O=C1c2c(O)cc(O)cc2O[C@@H](c2cccc(O)c2)[C@@H]1O`: the EC50 was greater than 100 µM.

Regarding `O=C1c2c(O)cc(O)cc2O[C@H](c2cccc(O)c2O)[C@H]1O`, the concentration giving a half-maximal response (EC50) was determined as 12.5 µM.

`O=C1c2c(O)cc(O)cc2O[C@@H](c2cccc(O)c2O)[C@@H]1O`: the EC50 is 13.2 µM.

Regarding `O=C1c2c(O)cc(O)cc2O[C@@H](c2ccc(O)cc2O)[C@@H]1O`, the concentration for a half-maximal effect (EC50) is greater than 100 µM.

`O=C1c2c(O)cc(O)cc2O[C@H](c2cc(O)ccc2O)[C@H]1O`: the concentration for a half-maximal effect (EC50) stood at 24.5 µM.

Regarding `O=C1c2c(O)cc(O)cc2O[C@@H](c2cc(O)ccc2O)[C@@H]1O`, the EC50 was determined as 25.4 µM.

`O=C1c2c(O)cc(O)cc2O[C@H](c2cc(O)cc(O)c2)[C@H]1O`: the 50% effective concentration (EC50) was greater than 100 µM.

As to `O=C1c2c(O)cc(O)cc2O[C@@H](c2cc(O)cc(O)c2)[C@@H]1O`, the half-maximal effective concentration (EC50) is greater than 100 µM.

For `COc1cccc([C@H]2Oc3cc(O)cc(O)c3C(=O)[C@@H]2O)c1`, the EC50 was greater than 100 µM.

As to `COc1cccc([C@@H]2Oc3cc(O)cc(O)c3C(=O)[C@H]2O)c1`, the EC50 is greater than 100 µM.

Turning to `COc1ccc([C@@H]2Oc3cc(O)cc(O)c3C(=O)[C@H]2O)cc1`, the concentration giving a half-maximal response (EC50) was greater than 100 µM.

Consider `COc1cccc([C@H]2Oc3cc(O)cc(O)c3C(=O)[C@@H]2O)c1OC`, for which the EC50 is greater than 100 µM.

Take `COc1cccc([C@@H]2Oc3cc(O)cc(O)c3C(=O)[C@H]2O)c1OC`: the EC50 is greater than 100 µM.

With `COc1ccc([C@H]2Oc3cc(O)cc(O)c3C(=O)[C@@H]2O)c(OC)c1`, the concentration for a half-maximal effect (EC50) is greater than 100 µM.

As for `COc1ccc([C@@H]2Oc3cc(O)cc(O)c3C(=O)[C@H]2O)c(OC)c1`, the 50% effective concentration (EC50) is greater than 100 µM.

As for `COc1ccc(OC)c([C@H]2Oc3cc(O)cc(O)c3C(=O)[C@@H]2O)c1`, the EC50 is greater than 100 µM.

As for `COc1ccc(OC)c([C@@H]2Oc3cc(O)cc(O)c3C(=O)[C@H]2O)c1`, the EC50 was greater than 100 µM.

In the case of `COc1cc(OC)cc([C@H]2Oc3cc(O)cc(O)c3C(=O)[C@@H]2O)c1`, the 50% effective concentration (EC50) was greater than 100 µM.

For the compound `COc1cc(OC)cc([C@@H]2Oc3cc(O)cc(O)c3C(=O)[C@H]2O)c1`, the EC50 is greater than 100 µM.

As for `COc1ccc([C@H]2Oc3cc(O)cc(O)c3C(=O)[C@@H]2O)cc1`, the EC50 was greater than 100 µM.

On to `COc1ccccc1C1Oc2cc(O)cc(O)c2C(=O)C1O` (racemic), for which the concentration giving a half-maximal response (EC50) is greater than 100 µM.

Consider `COc1cccc(OC)c1C1Oc2cc(O)cc(O)c2C(=O)C1O` (racemic), for which the EC50 is greater than 100 µM.

In the case of `COc1ccc(C2Oc3cc(O)cc(O)c3C(=O)C2O)cc1OC` (racemic), the EC50 is greater than 100 µM.

On to `O=C1c2c(O)cc(O)cc2O[C@H](c2ccc(O)c(O)c2)[C@H]1O` [(+)-TAXIFOLIN], for which the EC50 was determined as 13.9 µM.

Regarding `O=C1c2c(O)cc(O)cc2O[C@H](c2ccc(O)cc2)[C@H]1O` [DIHYDROKAEMPFEROL], the 50% effective concentration (EC50) is greater than 100 µM.

`O=C1c2c(O)cc(O)cc2O[C@H](c2ccc(O)cc2O)[C@H]1O` [DIHYDROMORIN]: the half-maximal effective concentration (EC50) is greater than 100 µM.

Turning to `O=C1c2c(O)cc(O)cc2O[C@H](c2ccccc2)[C@H]1O` [PINOBAKSIN], the EC50 is greater than 100 µM.

The next series concerns RAW264.7. Briefly: Antiinflammatory activity in mouse RAW264.7 cells assessed as inhibition of LPS-induced nitric oxide production at 100 uM pre-incubated for 2 hrs before LPS stimulation for 16 hrs by Griess method. It counts as functional.
Conditions: not given
Summed up:
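RAW 264.7 cells (1.6 × 10^6 cells/mL) in F-12 Ham medium with 10% FBS, glutamate and penicillin-streptomycin. Compounds were given as DMSO stock diluted 1:100 in medium, final 100 µM, and concentration was checked by UV absorbance. After 2 h at 37 °C, LPS was added to a final 100 ng/mL and cells were incubated 16 h. Aminoguanidine was the positive control; mean ± S.D., n = 3.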
For orientation: Nitrite, measured by Griess reagent, commonly stands in for NO production.
By inhibition is commonly meant the share of the control response that was lost under treatment. Regarding `O=C1c2c(O)cc(O)cc2O[C@@H](c2ccc(O)cc2)[C@@H]1O`, the inhibition at 100 µM was less than 10%.

Consider `O=C1c2c(O)cc(O)cc2O[C@@H](c2ccc(O)c(O)c2)[C@@H]1O`, for which the inhibition at 100 µM is less than 10%.

With `O=C1c2c(O)cc(O)cc2O[C@@H](c2ccccc2)[C@@H]1O`, the inhibition at 100 µM is less than 10%.

As for `O=C1c2c(O)cc(O)cc2O[C@H](c2ccccc2O)[C@H]1O`, the inhibition at 100 µM is 40%.

`O=C1c2c(O)cc(O)cc2O[C@@H](c2ccccc2O)[C@@H]1O`: the inhibition at 100 µM is less than 15%.

For `O=C1c2c(O)cc(O)cc2O[C@H](c2cccc(O)c2)[C@H]1O`, the inhibition at 100 µM was 35%.

In the case of `O=C1c2c(O)cc(O)cc2O[C@@H](c2cccc(O)c2)[C@@H]1O`, the inhibition at 100 µM is less than 15%.

As to `O=C1c2c(O)cc(O)cc2O[C@H](c2cccc(O)c2O)[C@H]1O`, the inhibition at 100 µM came out at 70%.

With `O=C1c2c(O)cc(O)cc2O[C@@H](c2cccc(O)c2O)[C@@H]1O`, the inhibition at 100 µM is 45%.

Regarding `O=C1c2c(O)cc(O)cc2O[C@@H](c2ccc(O)cc2O)[C@@H]1O`, the inhibition at 100 µM is less than 10%.

For the compound `O=C1c2c(O)cc(O)cc2O[C@H](c2cc(O)ccc2O)[C@H]1O`, the inhibition at 100 µM came to 30%.

Take `O=C1c2c(O)cc(O)cc2O[C@@H](c2cc(O)ccc2O)[C@@H]1O`: the inhibition at 100 µM was less than 15%.

Regarding `O=C1c2c(O)cc(O)cc2O[C@H](c2cc(O)cc(O)c2)[C@H]1O`, the inhibition at 100 µM is less than 10%.

On to `O=C1c2c(O)cc(O)cc2O[C@@H](c2cc(O)cc(O)c2)[C@@H]1O`, for which the inhibition at 100 µM is less than 10%.

On to `COc1cccc([C@H]2Oc3cc(O)cc(O)c3C(=O)[C@@H]2O)c1`, for which the inhibition at 100 µM is less than 10%.

Consider `COc1cccc([C@@H]2Oc3cc(O)cc(O)c3C(=O)[C@H]2O)c1`, for which the inhibition at 100 µM is less than 10%.

With `COc1ccc([C@@H]2Oc3cc(O)cc(O)c3C(=O)[C@H]2O)cc1`, the inhibition at 100 µM is less than 10%.

With `COc1cccc([C@H]2Oc3cc(O)cc(O)c3C(=O)[C@@H]2O)c1OC`, the inhibition at 100 µM is less than 10%.

On to `COc1cccc([C@@H]2Oc3cc(O)cc(O)c3C(=O)[C@H]2O)c1OC`, for which the inhibition at 100 µM is less than 10%.

Regarding `COc1ccc([C@H]2Oc3cc(O)cc(O)c3C(=O)[C@@H]2O)c(OC)c1`, the inhibition at 100 µM is less than 10%.

Regarding `COc1ccc([C@@H]2Oc3cc(O)cc(O)c3C(=O)[C@H]2O)c(OC)c1`, the inhibition at 100 µM was less than 10%.

Take `COc1ccc(OC)c([C@H]2Oc3cc(O)cc(O)c3C(=O)[C@@H]2O)c1`: the inhibition at 100 µM was less than 10%.

As to `COc1ccc(OC)c([C@@H]2Oc3cc(O)cc(O)c3C(=O)[C@H]2O)c1`, the inhibition at 100 µM was less than 10%.

`COc1cc(OC)cc([C@H]2Oc3cc(O)cc(O)c3C(=O)[C@@H]2O)c1`: the inhibition at 100 µM was less than 10%.

For `COc1cc(OC)cc([C@@H]2Oc3cc(O)cc(O)c3C(=O)[C@H]2O)c1`, the inhibition at 100 µM was less than 10%.

As to `COc1ccc([C@H]2Oc3cc(O)cc(O)c3C(=O)[C@@H]2O)cc1`, the inhibition at 100 µM was less than 10%.

Consider `COc1ccccc1C1Oc2cc(O)cc(O)c2C(=O)C1O` (racemic), for which the inhibition at 100 µM is less than 10%.

Regarding `COc1cccc(OC)c1C1Oc2cc(O)cc(O)c2C(=O)C1O` (racemic), the inhibition at 100 µM is less than 10%.

Consider `COc1ccc(C2Oc3cc(O)cc(O)c3C(=O)C2O)cc1OC` (racemic), for which the inhibition at 100 µM was less than 10%.

With `O=C1c2c(O)cc(O)cc2O[C@H](c2ccc(O)c(O)c2)[C@H]1O` [(+)-TAXIFOLIN], the inhibition at 100 µM is less than 10%.

Take `O=C1c2c(O)cc(O)cc2O[C@H](c2ccc(O)cc2)[C@H]1O` [DIHYDROKAEMPFEROL]: the inhibition at 100 µM was less than 10%.

For `O=C1c2c(O)cc(O)cc2O[C@H](c2ccc(O)cc2O)[C@H]1O` [DIHYDROMORIN], the inhibition at 100 µM is less than 10%.

As to `N=C(N)NN` [PIMAGEDINE HYDROCHLORIDE], the inhibition at 100 µM was found to be 72%.

Turning to `O=C1c2c(O)cc(O)cc2O[C@H](c2ccccc2)[C@H]1O` [PINOBAKSIN], the inhibition at 100 µM was less than 10%.

Another series concerns RAW264.7. The experiment in a line: Cytotoxicity against mouse RAW264.7 cells assessed as cell viability at 100 uM pre-incubated for 2 hrs before LPS stimulation for 16 hrs followed by 4 hrs incubation by alamar blue assay. It counts as cell-based. As to conditions: raw264.7, 100 µM. The method, boiled down: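 Viability was read on the RAW 264.7 cells left after supernatant removal in the LPS/NO assay (100 µM compound, 2 h pre-incubation, LPS 100 ng/mL for 16 h). AlamarBlue was added and plates were incubated 4 h at 37 °C. Absorbance was read at 570 nm (reference 655 nm).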
Regarding `O=C1c2c(O)cc(O)cc2O[C@H](c2ccccc2O)[C@H]1O`, the Activity entry is on record as “Non-toxic”.

`O=C1c2c(O)cc(O)cc2O[C@@H](c2ccccc2O)[C@@H]1O`: the Activity result is recorded as “Non-toxic”.

With `O=C1c2c(O)cc(O)cc2O[C@H](c2cccc(O)c2)[C@H]1O`, the Activity result is recorded as “Non-toxic”.

With `O=C1c2c(O)cc(O)cc2O[C@@H](c2cccc(O)c2)[C@@H]1O`, the Activity result is “Non-toxic”.

In the case of `O=C1c2c(O)cc(O)cc2O[C@H](c2cccc(O)c2O)[C@H]1O`, the Activity entry is “Non-toxic”.

`O=C1c2c(O)cc(O)cc2O[C@@H](c2cccc(O)c2O)[C@@H]1O`: the Activity result was “Non-toxic”.

With `O=C1c2c(O)cc(O)cc2O[C@H](c2cc(O)ccc2O)[C@H]1O`, the Activity entry is reported as “Non-toxic”.

In the case of `O=C1c2c(O)cc(O)cc2O[C@@H](c2cc(O)ccc2O)[C@@H]1O`, the Activity entry is on record as “Non-toxic”.

(Values after ChEMBL document CHEMBL3632598, “Stereospecific inhibition of nitric oxide production in macrophage cells by flavanonols: Synthesis and the structure-activity relationship” (Bioorg Med Chem, 2015).)
